Legend:
[1] = tested on: EKVX; assay: Growth inhibition of human EKVX cells; assay type: functional
[2] = tested on: COLO 205; assay: Growth inhibition of human COLO205 cells; assay type: functional
[3] = tested on: TK-10; assay: Growth inhibition of human TK10 cells; assay type: functional
[4] = tested on: SR; assay: Growth inhibition of human SR cells; assay type: functional
[5] = tested on: NCI-H460; assay: Growth inhibition of human NCI-H460 cells; assay type: functional
[6] = tested on: HCC 2998; assay: Growth inhibition of human HCC2998 cells; assay type: functional
[7] = tested on: HT-29; assay: Growth inhibition of human HT-29 cells; assay type: functional
[8] = tested on: MDA-MB-435; assay: Growth inhibition of human MDA-MB-435 cells; assay type: functional
[9] = tested on: SF-539; assay: Growth inhibition of human SF539 cells; assay type: functional
[10] = tested on: ACHN; assay: Growth inhibition of human ACHN cells; assay type: functional
[11] = tested on: NCI-H226; assay: Growth inhibition of human NCI-H226 cells; assay type: functional
[12] = tested on: SW-620; assay: Growth inhibition of human SW620 cells; assay type: functional
[13] = tested on: RXF 393; assay: Growth inhibition of human RXF393 cells; assay type: functional
[14] = tested on: LOX IMVI; assay: Growth inhibition of human LOXIMVI cells; assay type: functional
[15] = Antiproliferative activity against human WM164 cells after 48 hrs by SRB assay; assay type: functional, cell-based; settings: WM164, 48 h
Procedure, shortened: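 Melanoma lines and control fibroblasts grown at 37 °C, 5% CO2, then exposed to a wide concentration range for 48 h in round-bottom 96-well plates. Fixed with 10% TCA, stained with SRB, protein read at 560 nm. IC50 (50% growth inhibition versus untreated) obtained by nonlinear regression.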

[16] = tested on: HOP-62; assay: Growth inhibition of human HOP62 cells; assay type: functional
[17] = tested on: CCRF-CEM; assay: Growth inhibition of human CCRF-CEM cells; assay type: functional
[18] = tested on: SNB-75; assay: Growth inhibition of human SNB75 cells; assay type: functional
[19] = tested on: NCI-H322M; assay: Growth inhibition of human NCI-H322M cells; assay type: functional
[20] = tested on: SK-MEL-28; assay: Growth inhibition of human SK-MEL-28 cells; assay type: functional
[21] = read-out: LC50 (the source's name)

## CCCCCCCCCCCCCCCCCCNC(=O)[C@@H]1CSC(c2ccccc2)N1 (mixture of isomers)
[1]
  GI50: 2.12 µM
  TGI: 4.72 µM
[1]; [21]
  CC50: 12.3 µM
[2]
  GI50: 2.32 µM
  TGI: 4.98 µM
[2]; [21]
  CC50: 12.7 µM
[3]
  GI50: 7.46 µM
  TGI: 29.2 µM
[3]; [21]
  CC50: > 100 µM
[4]
  GI50: 0.49 µM
  TGI: 1.79 µM
[4]; [21]
  CC50: 6.79 µM
[5]
  GI50: 1.41 µM
  TGI: 2.98 µM
[5]; [21]
  CC50: 6.31 µM
[6]
  GI50: 0.54 µM
  TGI: 1.8 µM
[6]; [21]
  CC50: 4.24 µM
[7]
  GI50: 1.75 µM
  TGI: 3.41 µM
[7]; [21]
  CC50: 6.67 µM
[8]
  GI50: 2.01 µM
  TGI: 4.12 µM
[8]; [21]
  CC50: 8.45 µM
[9]
  GI50: 1.72 µM
  TGI: 3.09 µM
[9]; [21]
  CC50: 5.56 µM
[10]
  GI50: 2.12 µM
  TGI: 4.9 µM
[10]; [21]
  CC50: 13.5 µM
[11]
  GI50: 2.06 µM
  TGI: 3.83 µM
[11]; [21]
  CC50: 7.11 µM
[12]
  GI50: 1.18 µM
  TGI: 2.4 µM
[12]; [21]
  CC50: 4.9 µM
[13]
  GI50: 1.55 µM
  TGI: 3.01 µM
[13]; [21]
  CC50: 5.85 µM
[14]
  GI50: 1.23 µM
  TGI: 2.59 µM
[14]; [21]
  CC50: 5.48 µM
[15]
  IC50: 4.4 µM
[16]
  GI50: 1.77 µM
  TGI: 3.15 µM
[16]; [21]
  CC50: 5.61 µM
[17]
  GI50: 0.56 µM
  TGI: 2.1 µM
[17]; [21]
  CC50: 6.5 µM
[18]
  GI50: 2.64 µM
  TGI: 4.15 µM
[18]; [21]
  CC50: 6.54 µM
[19]
  GI50: 2.28 µM
  TGI: 5.15 µM
[19]; [21]
  CC50: 15.4 µM
[20]
  GI50: 1.49 µM
  TGI: 2.81 µM
[20]; [21]
  CC50: 5.3 µM

— ChEMBL document CHEMBL1159121, “Synthesis, in vitro structure-activity relationship, and in vivo studies of 2-arylthiazolidine-4-carboxylic acid amides as anticancer agents” (Bioorg Med Chem, 2010)
